Experimental findings from ChEMBL document CHEMBL4665810, “Aryloxy Diester Phosphonamidate Prodrugs of Phosphoantigens (ProPAgens) as Potent Activators of Vγ9/Vδ2 T-Cell Immune Responses” (J Med Chem, 2020) are described below.

The target of data set [1] is T1, Butyrophilin subfamily 3 member A1 (Homo sapiens, UniProt O00481). The data set is described as follows: Binding affinity to BTN3A1 in human PBMC-derived Vgamma9/Vdelta2 T cells. In kind it is tissue-based, Vgamma9Vdelta2 T cell.
Target sequence in this assay (O00481 whole entry): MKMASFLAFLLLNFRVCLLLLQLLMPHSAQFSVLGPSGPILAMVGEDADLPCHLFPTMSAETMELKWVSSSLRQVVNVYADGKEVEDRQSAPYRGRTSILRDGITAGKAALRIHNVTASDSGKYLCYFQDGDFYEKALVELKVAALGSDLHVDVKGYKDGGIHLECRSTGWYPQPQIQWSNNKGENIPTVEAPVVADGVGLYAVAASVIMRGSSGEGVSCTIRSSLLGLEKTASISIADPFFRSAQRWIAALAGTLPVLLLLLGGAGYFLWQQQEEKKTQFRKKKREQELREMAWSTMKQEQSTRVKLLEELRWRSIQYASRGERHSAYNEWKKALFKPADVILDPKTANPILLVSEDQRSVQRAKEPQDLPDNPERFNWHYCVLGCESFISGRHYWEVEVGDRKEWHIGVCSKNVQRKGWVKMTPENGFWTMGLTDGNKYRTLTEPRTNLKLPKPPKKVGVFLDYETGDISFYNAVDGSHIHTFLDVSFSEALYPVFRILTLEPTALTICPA
Data set [2] deals with T1, Butyrophilin subfamily 3 member A1. Nature of the data set: Binding affinity to BTN3A1 in human PBMC-derived Vgamma9/Vdelta2 T cells assessed as induction of Vgamma9/Vdelta2 T cell mediated T-24 cell lysis co-expressing GFP at 10 pM preincubated 4 hrs followed by compound washout and subsequent Vgamma9Vdelta2 T cell addition at 8:1 effector/target ratio and measured after 18 hrs by fluorescence based assay. In kind it is tissue-based. The method, boiled down:
(§1)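 T24 bladder carcinoma cells made GFP+ by retroviral transduction. Targets pulsed 4 h with 10 pM compound, washed three times in RPMI, then cocultured 18 h at 37 °C with Vγ9Vδ2 T-cells expanded 14 days from donor PBMCs (5 μM zoledronate, 100 U/mL IL2 every 2–3 days). % killing = eFluor780+ GFP+ of all GFP+ T24 cells, by flow cytometry. Basal untreated-target killing subtracted; mean ± SE, n = 3.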
Target sequence in this assay (O00481 30-513 limits assumed): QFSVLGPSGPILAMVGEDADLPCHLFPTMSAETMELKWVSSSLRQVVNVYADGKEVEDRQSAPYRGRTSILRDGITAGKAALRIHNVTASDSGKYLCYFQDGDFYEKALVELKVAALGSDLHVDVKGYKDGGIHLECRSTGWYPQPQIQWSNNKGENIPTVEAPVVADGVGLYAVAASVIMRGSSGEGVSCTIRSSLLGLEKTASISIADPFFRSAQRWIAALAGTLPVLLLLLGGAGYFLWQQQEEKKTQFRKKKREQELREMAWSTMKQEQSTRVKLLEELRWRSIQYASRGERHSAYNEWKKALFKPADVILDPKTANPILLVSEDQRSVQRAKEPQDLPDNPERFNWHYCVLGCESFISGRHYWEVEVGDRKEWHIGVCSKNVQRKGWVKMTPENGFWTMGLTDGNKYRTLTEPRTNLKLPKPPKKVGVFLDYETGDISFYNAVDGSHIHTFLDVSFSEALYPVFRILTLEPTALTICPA

Data set [3] concerns T-24. Nature of the data set: Cytotoxicity against human T-24 cells co-expressing GFP assessed as reduction in cell viability at 10 pM after 4 hrs by eFluor 780 fixable viability dye based fluorescence assay. As to conditions: t-24, 4 h. The method, boiled down: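 GFP+ T24 cells pulsed 4 h with 10 pM compound, washed, and held 18 h at 37 °C without effector cells (0:1 ratio). Dead targets measured by flow cytometry as eFluor780+ GFP+ fraction of total GFP+ T24 cells; mean ± SE, n = 3.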

The target in data set [4] is T1, Butyrophilin subfamily 3 member A1. The data set is described as follows: Binding affinity to BTN3A1 in human PBMC-derived Vgamma9/Vdelta2 T cells assessed as induction of Vgamma9/Vdelta2 T cell mediated T-24 cell lysis co-expressing GFP at 10 pM preincubated 4 hrs followed by compound washout and subsequent Vgamma9Vdelta2 T cell addition at 1:1 effector/target ratio and measured after 18 hrs by fluorescence based assay. In kind it is tissue-based. In outline:
as §1
Target sequence in this assay (O00481 30-513 limits assumed): as above

The test system of data set [5] is CD8-positive T cell. Nature of the data set: Activation of human PBMC derived CD-8 positive cells assessed as increase in alphabeta T cells at 0.1 to 10000 nM by Alexa Flour A88a staining based flow cytometry. The following applies: dose nM 0.1-10000. In kind it is functional.
Data set [6] deals with T1, Butyrophilin subfamily 3 member A1. Nature of the data set: Potency index, ratio of HMBPP EC50 to test compound EC50 for activation of BTN3A1 in human PBMC-derived Vgamma9/Vdelta2 T cells. In kind it is tissue-based. The following applies: Vgamma9Vdelta2 T cell.
Target sequence in this assay (O00481 30-513 limits assumed): as above
For data set [7] the target is unchanged. Nature of the data set: Binding affinity to BTN3A1 in human PBMC-derived Vgamma9/Vdelta2 T cells assessed as increase in CD69/CD25 level incubated for overnight by flow cytometric analysis. In kind it is tissue-based, Vgamma9Vdelta2 T cell. In outline:
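Healthy-donor PBMCs, 5 × 10^5 cells per well, stimulated with compounds over 10 pM to 100 μM, or 1 aM to 100 μM in a separate run. Incubated overnight at 37 °C/5% CO2. Vγ9+Vδ2+ cells gated within live CD3+ cells by flow cytometry and scored as % CD69+CD25+.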
(In flow cytometry, cells or beads pass a laser one at a time.)
Target sequence in this assay (O00481 whole entry): as the sequence (O00481 whole entry) above

Data set [8] is described as follows: Half life in human serum at 5 mg and measured up to 12 hrs by 31PNMR analysis. In kind it is ADME, cell-free. The method, boiled down:
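Prodrug (5.0 mg) dissolved in DMSO/D2O; control 31P NMR spectrum recorded at 37 °C, then freshly thawed human serum added. 31P NMR spectra acquired at 37 °C every 30 min over 12 h to follow the prodrug signals.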

Data set [9] in a line: Stability of compound in human serum at 5 mg and measured at 30 mins interval for up to 12 hrs by 31PNMR analysis. In kind it is ADME, cell-free. In outline: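 Compound, 5.0 mg in DMSO/D2O, with control 31P NMR recorded at 37 °C. Freshly thawed human serum then added and 31P NMR spectra recorded at 37 °C every 30 min over 12 h.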
Data set [10] is described as follows: Drug metabolism assessed as recombinant carboxypeptidase Y (unknown origin)-mediated metabolite C formation and measured up to 15 hrs by LC-MS analysis. In kind it is ADME. As to conditions: human.
Data set [11] can be described thus: Drug metabolism assessed as recombinant carboxypeptidase Y (unknown origin)-mediated hydrolysis of ester motif at 3 mg measured at 1 hr interval […] by 31PNMR analysis. In kind it is ADME, Homo sapiens. The method, boiled down:
(§2)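 Compound, 3.0 mg in acetone-d6, mixed with TRIZMA buffer pH 7.6. Control 31P NMR taken at 25 °C, then carboxypeptidase Y (0.1 mg in TRIZMA) added. Spectra recorded at 25 °C after 10 min and then every 1 h for 12 h.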

The nature of data set [12]: Drug metabolism assessed as recombinant carboxypeptidase Y (unknown origin)-mediated metabolite C formation and measured up to 15 hrs by HPLC analysis. In kind it is ADME. The following applies: human.
Data set [13] is described as follows: Drug metabolism assessed as recombinant carboxypeptidase Y (unknown origin)-metabolite C formation at 3 mg measured at 1 hr interval for […] by 31PNMR analysis. In kind it is ADME, Homo sapiens. The method, boiled down: as §2

Activity calls are given as the source filed them. Where only a bound is given, the exact number is not on record here.

As a reminder, the EC50 is the concentration that produces a half-maximal response. Consider `O=P(O)(O)C(O)(Cc1cccnc1)P(=O)(O)O` [RISEDRONIC ACID], for which the EC50 in data set [1] came to 80 nM.

For `C/C(=C\CC(F)(F)P(=O)(N[C@@H](C)C(=O)OCc1ccccc1)Oc1ccccc1)CO` (some centres undefined), the outcome in data set [2] and in data set [4] was Active. For the same compound, the Activity entry in data set [3] was “Non-Toxic”. Further, the outcome in data set [5] was inactive. Further, in data set [6], the Ratio EC50 came out at 15000.

Take `O=P(O)(O)C(O)(Cn1ccnc1)P(=O)(O)O` [ZOLEDRONIC ACID]: in [7], the EC50 came out at 3060 nM.

One may read the half-life as the time needed for the level to fall by half in the phase considered. Lower therefore signals fast loss. `C/C(=C\COP(=O)(O)OP(=O)(O)O)CO`: the result in [2] and in data set [4] was Active. Also, the Activity result in data set [3] was “Non-Toxic”. Further, the half-life in data set [8] is more than 12 h.

For `C/C(=C\CCP(=O)(N[C@@H](C)C(=O)OCc1ccccc1)Oc1ccccc1)CO` (some centres undefined), the Stabilty entry in [9] is “Stable”. For the same compound, the result in data set [2] and in [4] was Active. Moreover, in data set [3], the Activity result is given as “Non-Toxic”. For the same compound, the outcome in data set [5] was inactive. Besides, in [6], the Ratio EC50 was 15000.

For `COC(=O)[C@H](C)NP(=O)(Oc1ccccc1)C(F)(F)C/C=C(\C)CO` (some centres undefined), the Stabilty entry in data set [9] is given as “Stable”. Further, in data set [7], the EC50 worked out at 0.728 nM.

As for `COC(=O)[C@H](C)NP(=O)(CC/C=C(\C)CO)Oc1ccccc1` (some centres undefined), the EC50 in data set [7] amounted to 0.617 nM.

With `C/C(=C\CC(F)(F)P(=O)(N[C@@H](C)C(=O)OC(C)C)Oc1ccccc1)CO` (some centres undefined), the Drug metabolism result in [10], in data set [11], in [12] and in data set [13] was “Metabolite_Detected” each time. For the same compound, the EC50 in data set [7] came to 0.759 nM.

As for `C/C(=C\CCP(=O)(N[C@@H](C)C(=O)OC(C)(C)C)Oc1ccccc1)CO` (some centres undefined), the result in data set [2] and in data set [4] was Active. Moreover, the EC50 in data set [7] came to 73.4 nM. In data set [3], the Activity result is given as “Non-Toxic”.

For the compound `C/C(=C\CCP(=O)(N[C@@H](C)C(=O)OC(C)C)Oc1ccccc1)CO` (some centres undefined), the half-maximal effective concentration (EC50) in [7] is 0.519 nM.

Consider `C/C(=C\CC(F)(F)P(=O)(N[C@@H](C)C(=O)OC(C)(C)C)Oc1ccccc1)CO` (some centres undefined), for which the result in [2] and in [4] was Active. For the same compound, the EC50 in [7] came to 25.8 nM. In addition, in data set [3], the Activity result is listed as “Non-Toxic”.
